Screening results as filed in PubChem.
Rows were chosen to be rich in hits. Some 2.4% of all compounds tested hit in one or more screens of this group.
T cruzi repl: blocks replication of Trypanosoma cruzi | inhibition, % (no concentration beside the values) | 300,000 tested, 1.4% active | T. cruzi beta-gal in NIH3T3, luminescence, 90 h;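 active = mean inhibition across valid replicates above about 55%, limit read from the data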;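 also: signal also drops with host cell toxicity which is not excluded here; higher percent means less beta-gal luminescence so fewer parasites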
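Test system: β-gal T. cruzi (Tulahuen C4) inside NIH/3T3 cells / Quantity: 5,000 cells/well / Measured by: luminescence from GalScreen with 0.05% NP40, read after 60 min / Medium: DMEM plus 2% FBS / Measure: parasite load inhibition, % / Reagent: Tulahuen C4 trypomastigotes, 5000/well / Schedule: co-culture of at least 90 h after 3 h attachment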
p-CIP stab down: p/CIP protein destabilization | F442A p/CIP-EGFP cells, EGFP fluorescence, 16 h | decrease of EGFP signal, % at 10 µM | 290,000 tested, 0.01% active;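 active = EGFP signal decrease of at least 30% at 10 µM or well 3 SD below plate mean, unless failing retest; inactive = the rest, including hits failing retest or dose response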
CTSL1 counter: counter-screen for PFM18AAP inhibitors: inhibitors of F. hepatica cathepsin L1; recombinant F. hepatica cathepsin L1, Z-Leu-Arg-MCA fluorescence; inhibition, % at 5.96 µM; 300,000 tested, 0.49% active;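 active = inhibition above the mean of all tested compounds plus 3 SD, set per screening campaign, cut at about 17% in these data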
Cardio protect: protects H9c2 cardiomyocytes from peroxide injury; H2O2 injury protection, ATPLite, 2 h; protection from H2O2 cell death, % at 20 µM; 360,000 tested, 0.63% active; AID 588492;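 active = compounds giving at least 50% protection of heart cells from peroxide-induced death in the single-dose screen, raw or plate-pattern-corrected value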
GASC-1 inh: human JMJD2C demethylase inhibition; Q9H3R0; GST-JMJD2C(1-420) H3K9me3 demethylation, DELFIA europium; inhibition, % at 2.35 µM; 330,000 tested, 0.069% active; AID 2099;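 active = more than half of a compound's replicate wells show inhibition beyond 50%, single wells judged on their own value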;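 also: signal counts dimethyl H3K9 product captured on neutravidin plate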
PP5 primary: blocks human protein phosphatase 5 activity; AID 1987; inhibition, % at 6.7 µM; 320,000 tested, 0.18% active; P53041; purified PP5c, OMFP substrate fluorescence;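 active = inhibition above the campaign's mean inhibition across all tested compounds plus 3 SD, cut at about 9.5% in these data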
Target sequence (P53041 whole entry, looked up): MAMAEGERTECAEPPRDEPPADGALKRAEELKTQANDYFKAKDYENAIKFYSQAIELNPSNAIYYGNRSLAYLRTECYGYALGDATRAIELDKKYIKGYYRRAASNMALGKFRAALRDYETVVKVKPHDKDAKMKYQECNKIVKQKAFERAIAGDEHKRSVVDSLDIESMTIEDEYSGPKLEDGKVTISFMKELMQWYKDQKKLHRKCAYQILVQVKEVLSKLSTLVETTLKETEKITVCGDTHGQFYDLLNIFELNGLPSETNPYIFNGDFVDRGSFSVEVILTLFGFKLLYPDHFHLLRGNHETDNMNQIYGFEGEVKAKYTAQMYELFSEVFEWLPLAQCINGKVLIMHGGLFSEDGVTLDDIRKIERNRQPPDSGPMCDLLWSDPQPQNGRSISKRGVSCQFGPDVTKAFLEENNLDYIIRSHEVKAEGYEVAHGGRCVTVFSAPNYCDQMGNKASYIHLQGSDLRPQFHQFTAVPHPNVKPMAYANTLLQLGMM
PP5 inh confirm: confirmation of human PP5 phosphatase inhibitors. shares compounds with PP5 primary. Purified PP5, fluorogenic phosphatase substrate, fluorescence. inhibition, % at 6.7 µM. 460 tested, 22% active; in the data active = inhibition above about 9.5%
PP1 counter 3x: counter-screen for PP5 inhibitors: human PP1 phosphatase inhibition. shares compounds with PP5 primary. PP1 enzyme, fluorescent phosphatase substrate. inhibition, % at 6.7 µM. 460 tested, 4% active. AID 2355; in the data active = inhibition above about 16%
Hits are given with their value; i = inactive; nt = not tested or not shown; ! = not confirmed by another sample.

SMILES	T cruzi repl	p-CIP stab down	CTSL1 counter	Cardio protect	GASC-1 inh	PP5 primary	PP5 inh confirm	PP1 counter 3x
COc1ccc(Nc2ccnc3ccccc23)cc1	i	i	i	i	i	i	nt	nt
CCOc1ccc(NC(=O)COC(=O)CCCc2c[nH]c3ccccc23)cc1	i	i	i	i	i	9.8	i	i
O=C(Cn1c(CO)nc2ccccc21)Nc1ccc2c(c1)OCCCO2	nt	nt	nt	i	i	i	nt	nt
Cc1cccc(NC(=O)C2C3C=CC(O3)C2C(=O)O)c1 (stereo not drawn)	i	i	i	nt	i	9.8	i	i
COC(=O)CCC(=O)OC1(C)C(=O)C=C2C=C(C3CC3)N(CCc3ccccn3)C=C2C1=O (stereo not drawn)	i	i	i	i	i	11.3	41.9	19.3
S=C(NCCc1ccccc1)NC1CCCCCC1	i	i	i	i	i	i	nt	nt
CCOc1ccc(NC(=O)c2ccccc2OCC(=O)c2ccc(C)cc2)cc1	i	i	i	i	i	9.8	i	i
Cc1ccccc1S(=O)(=O)Cc1ccc(C(=O)N(C)C2CCCCC2)o1	i	i	i	i	i	i	nt	nt
COc1ccc(C(=O)NC2CCN(CC(=O)NCc3cccc(OC)c3)CC2)cc1	i	i	i	i	i	12	i	i
O=C1OCCN1C(=O)[C@H]1[C@H](c2ccccc2)C(c2cccc(Cl)c2)=NN1c1ccc(Br)cc1	nt	nt	nt	i	nt	nt	nt	nt
CCC(NC(=S)NCc1ccc(F)cc1)c1ccccc1 (stereo not drawn)	i	i	i	i	i	i	nt	nt
Cc1cnc(NC(=O)C2=C(O)c3ccccc3S(=O)(=O)N2C)s1	i	i	i	i	i	15!	i	i
CC(C)(CO)NC12CC3CC(CC(C3)C1)C2	i	i	i	i	i	10.8	i	i
CCOC(=O)Cn1c(-c2ccccc2)nc2ccccc2c1=O	i	i	i	i	i	10.8	i	i
O=C(COc1ccc(Br)cc1)NCCCNC(=O)c1cccnc1	i	i	i	i	i	i	nt	nt
CCC(C)(C)C(=O)Nc1ncc(S(=O)(=O)c2ccc([N+](=O)[O-])cc2)s1	i	i	i	i	i	i	nt	nt
Cc1nnc(NC(=O)C2C3C=CC(O3)C2C(=O)O)s1 (stereo not drawn)	i	i	i	nt	i	16.2	15.7	i
COc1ccc(NC(=O)c2ccc3c(=O)n(CC4CCCO4)c(=S)[nH]c3c2)c(OC)c1 (stereo not drawn)	i	i	i	i	i	i	nt	nt
Cc1cccc(NC(=O)C2C3C=CC(O3)C2C(=O)O)c1C (stereo not drawn)	i	i	i	i	i	10.3	i	i
O=C(Nc1ccc(O)cc1)/C(=C\C=C\c1ccccc1)NC(=O)c1ccccc1	i	i	i	i	i	12.2	i	i
CCC(C(=O)NCCN1CCOCC1)n1c2ccccc2c2nc(=O)cc(C)n21 (stereo not drawn)	i	i	i	i	i	i	nt	nt
CN1CCN(c2ccccc2NC(=O)c2ccc(-c3ccc(Cl)c(Cl)c3)o2)CC1	i	i	i	i	i	i	nt	nt
CCOc1cc2c(cc1OCC)C(c1ccc(OC)c(OC)c1)N(c1ccc(C(=O)O)cc1)C(=O)C2 (stereo not drawn)	i	i	i	i	i	i	nt	nt
Cc1ccc(S(=O)(=O)/N=C2/C=C(Sc3ncn[nH]3)C(=O)c3ccccc32)c(C)c1	nt	i	102.8	nt	i	13.2	36.5	i
CCN1CCc2c(OCC(=O)Nc3ccccc3)cccc2C1=O	i	i	i	i	i	i	nt	nt
SMILES	T cruzi repl	p-CIP stab down	CTSL1 counter	Cardio protect	GASC-1 inh	PP5 primary	PP5 inh confirm	PP1 counter 3x
COC(=O)CCC(=O)OC1(C)C(=O)C=C2C=C(C3CC3)N(CCCCO)C=C2C1=O (stereo not drawn)	i	i	i	i	i	13.6	33.8	i
CCOC(=O)C(NC(=O)Nc1ccc(O)cc1)(c1ccccc1)C(F)(F)F (stereo not drawn)	i	i	i	i	i	11	i	i
COC(=O)CCC(=O)OC1(C)C(=O)C=C2C=C(C3CC3)N(c3ccccc3)C=C2C1=O (stereo not drawn)	i	i	i	i	i	11.0	30.1	i
CNC(=O)c1c(NC(=O)c2ccc(S(=O)(=O)N(C)c3ccccc3)cc2)sc2c1CCN(C(C)C)C2	i	i	i	nt	i	i	nt	nt
COc1ccccc1N1CCN(c2nccc(C)n2)CC1	i	i	i	i	i	i	nt	nt
CCCCC1=NN(C(=O)c2cocc2C)C(O)(C(F)(F)F)C1 (stereo not drawn)	i	i	i	i	i	13	i	i
O=C(Nc1cc(C(F)(F)F)cc(C(F)(F)F)c1)c1ccc(Cn2cc(C(F)(F)F)ccc2=O)cc1	i	i	i	i	i	10.7	10.6	i
Clc1cccc(OCCCCCN2CCOCC2)c1	i	i	i	i	i	10.2	i	i
COc1ccc(-c2cc(C(=O)Nc3cccc(Cl)c3)no2)cc1	i	i	i	i	i	i	nt	nt
CCOc1ccc(NC(=O)N2CCC(C(N)=O)(N3CCCCC3)CC2)cc1	i	i	i	i	i	11	i	i
O=C1c2ccccc2C(=O)C1(O)O	nt	nt	nt	nt	i	16	i	i
O=S1(=O)N=C(Nc2ccc(N3CCOCC3)cc2)c2ccccc21	i	i	i	i	i	i	nt	nt
CCOC(=O)C1=C[C@@H](CC)N(S(=O)(=O)c2ccc(C)cc2)[C@H]1c1cccs1	nt	nt	nt	i	nt	nt	nt	nt
COc1cccc(NC(=O)CN(C)C(=O)c2cccnc2Nc2cccc(C(F)(F)F)c2)c1	nt	nt	nt	i	i	14.4	9.7	i
CC1CN(S(=O)(=O)c2ccc(C(=O)N(CCCN(C)C)c3nc4c(Cl)cccc4s3)cc2)CC(C)O1 (stereo not drawn)	i	i	i	i	i	i	nt	nt
COC(=O)[C@@]1(C)[C@H]2C(=O)N(C)C(=O)[C@H]2[C@H]2CN=C(SCc3ccc(C#N)cc3)N21	nt	nt	nt	i	nt	nt	nt	nt
CN1C[C@@H]2[C@@H]3C(=O)N(Cc4ccccc4)C(=O)[C@@H]3[C@](Cc3ccccc3)(C1=O)N2C(=O)c1ccc(F)cc1	nt	nt	nt	i	nt	nt	nt	nt
Cc1ccc(NC(=O)C2C3C=CC(O3)C2C(=O)O)c(C)c1 (stereo not drawn)	i	i	i	i	i	18.0	i	i
O=C(O)c1cc(S(=O)(=O)N2CCN(S(=O)(=O)c3ccc4ccccc4c3)CC2)ccc1Br	nt	nt	nt	i	i	nt	nt	nt
